GC-A act – GC-A stimulated cGMP production enhancers – HEK293 GC-A cells, cGMP TR-FRET, EC30 ANP, primary screen | 0% at EC30 ANP, 100% saturating ANP | activation, % at 10 µM | hit rate 0.14% among 370,000 | AID 1671463, 2021; in the data active = activation above about 40%
GC-B act – human GC-B receptor activators, primary screen, HEK293 GC-B cells, cGMP TR-FRET, EC30 CNP | Atrial natriuretic peptide receptor 2 (Homo sapiens), P20594 | 0% at EC30 CNP, 100% saturating CNP | activation, % at 10 µM | hit rate 0.11% among 370,000;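 active = activation at 10 µM reaching about 35% in either raw or pattern-adjusted values, limit read from the data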
Arr AP2 block – inhibitors of beta-arrestin/AP2 binding, primary screen, biochemical, GPCR trafficking, flow cytometry | FITC-arrestin peptide / GST-AP2 beads; AP2 beta2 appendage carries R879A mutation | inhibition, % at 10 µM | hit rate 0.31% among 340,000 | AID 504490, 2011;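 active = inhibition above a set limit, near 3 SD of compounds lacking own fluorescence, cut at about 54% in these data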
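Assay system: GST-AP2 R879A bound to glutathione beads, E. coli-expressed; Medium: PBS with 0.05% Tween 20 and 0.1% BSA; Also added: fluorescein-tagged arrestin peptide at 50 nM final; Timing: 12 min plus 1 h, RT; Measured by: flow cytometry, FL1 (488/535 nm); Evaluation: percent drop in bead-associated FITC signal.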
GalR3 antag – GalR3 antagonists in HEK293 cells, primary screen, cell-based, fluorescence readout; AID 651719, 2012; HEK293 GalR3-CNG cAMP membrane potential fluorescence; galR3 body fused to GalR1 C-terminus; hit rate 0.44% among 360,000; Galanin receptor type 3 (Homo sapiens), O60755; inhibition, % at 3 µM;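 active = inhibition above the screen-wide average plus 3 SD, cut at about 13% in these data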;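 also: forskolin and galanin both at EC90 stimulate the cells; cAMP rise reported by CNG channel membrane potential dye signal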
Target sequence (O60755 1-299 limits assumed): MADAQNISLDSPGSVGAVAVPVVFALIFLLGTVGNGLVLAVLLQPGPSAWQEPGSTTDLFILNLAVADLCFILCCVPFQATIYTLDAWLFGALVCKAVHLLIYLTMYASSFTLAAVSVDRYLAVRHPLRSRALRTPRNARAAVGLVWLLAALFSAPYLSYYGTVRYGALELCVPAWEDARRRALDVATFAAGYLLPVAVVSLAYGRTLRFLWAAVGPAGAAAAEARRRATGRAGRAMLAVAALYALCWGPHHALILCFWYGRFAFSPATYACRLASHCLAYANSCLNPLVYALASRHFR
GalR3 conf – GalR3 antagonist hit confirmation, cell-based, fluorescence, triplicate; shares compounds with GalR3 antag; HEK293 GalR3 CNG cAMP biosensor, membrane potential fluorescence; galR3 fused to GalR1 carboxy tail; challenged with forskolin and galanin at EC90; inhibition, % at 3 µM; hit rate 59% among 1,600; AID 652245, 2013;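 active = inhibition above the primary screen's cutoff, the mean inhibition of all screened compounds plus 3 SD, cut at about 13% in these data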
CNG parental – nonspecific cAMP agonists in parental HEK-CNG cells, counter-screen for GalR3 antagonist project, cell-based, fluorescence, high throughput; HEK293-CNG parental cells, cAMP membrane potential fluorescence; normalised: DMSO wells 0%, forskolin wells 100%; activation, % at 3 µM; shares compounds with GalR3 antag; hit rate 10% among 1,600; in the data active = activation above about 1.3%
Each line names hits and unclear results; the compound was inactive in the other large screens (follow-up assays come after a bar, where shown). Shown are actives, neighbours in structure and some others; about 0.94% of the full set was active somewhere.

CCOC(=O)N[C@@H](CC(C)C)C(=O)N1CCC[C@H]1C(=O)NCc1ccccc1	none (no result: Arr AP2 block)
COc1cc2c(cc1OC)-c1cc(Nc3ccc4c(c3)OCCO4)nc(=O)n1CC2	GalR3 antag 59 | GalR3 conf 57 | CNG parental inactive
Cc1csc2ncnc(N3CCN(C(=S)Nc4ccc(C(F)(F)F)cc4)CC3)c12	GalR3 antag 67.0 | GalR3 conf 93.2 | CNG parental 1.8
Cc1cc(C(=O)NC2CCCc3c2cnn3-c2ccc(C(C)(C)C)cc2)nn1C (centres undefined)	GalR3 antag 97.0 | GalR3 conf 106.2 | CNG parental inactive
COc1ccc(Nc2cc3n(c(=O)n2)CCc2cc(OC)c(OC)cc2-3)cc1	GalR3 antag 21 | GalR3 conf 59 | CNG parental inactive
Cn1c2ccccc2c2cnn(CC(=O)O)c(=O)c21	none (no result: GalR3 antag) | GalR3 conf inactive | CNG parental inactive
CC(=O)c1c(N2CCCCC2)nc(=S)n(-c2ccccc2)c1C	none (no result: GalR3 antag) | GalR3 conf inactive | CNG parental inactive
CC(=O)Nc1ccc(NC(=O)c2nc(S(=O)(=O)Cc3ccccc3)ncc2Cl)cc1	none
CCCC[C@H]1C2CC(OC(=O)Nc3ccc(C#N)cc3)C(C2)[C@H]2CCCCN21 (some centres undefined)	none (no result: Arr AP2 block, GalR3 antag)
CCOC(=O)CCc1cccc2c1CCC2=O	none (no result: GalR3 antag) | GalR3 conf inactive | CNG parental inactive
OCCC1CN(Cc2cnc(-c3ccc(Cl)cc3)nc2)CCN1C1CCCCC1 (centres undefined)	GalR3 antag 83.1 | GalR3 conf 12.7 | CNG parental inactive
O=C(NCCc1ccccc1)c1ccc(Cl)c(S(=O)(=O)N2CCCC2)c1	none (no result: GC-A act, GC-B act, GalR3 antag)
CC(=O)c1cccc(NS(=O)(=O)c2ccc(NC(=O)N3CCCCC3)cc2)c1	GalR3 antag 83 | GalR3 conf 97 | CNG parental inactive
Cc1ccccc1-c1ccc2c(c1)[C@@H]1C[C@H]3[C@@H](CN1CC2)[C@H](C)OC(C1CCCCC1)N3C (some centres undefined)	none (no result: Arr AP2 block)
Cc1ccc(NC(=O)c2ccc(CN3CCc4ccccc4C3)cc2)cc1	GalR3 antag 27.1 | GalR3 conf 103.6 | CNG parental inactive
CS(=O)(=O)c1ncc(Cl)c(C(=O)Nc2ccc3ccccc3c2)n1	GalR3 antag 20.0 | GalR3 conf inactive | CNG parental inactive
O=C(CSC1=NCCS1)c1ccc(Cl)cc1	none
Cc1cc(/C=N/n2cnnc2)c(C)n1-c1ccc(OCc2ccc(Cl)cc2)cc1	GalR3 antag 41.4 | GalR3 conf 63.5 | CNG parental inactive
CC(=O)NCC(=O)NC1CCCc2c1cnn2-c1ccc(C(C)(C)C)cc1 (centres undefined)	none
NC(=O)C1CCN(C(=O)c2ccc3nc(N4CCCCC4)sc3c2)CC1	GalR3 antag 16 | GalR3 conf inactive | CNG parental inactive
C[C@@H]1CN([C@H](C)CO)C(=O)c2cc(NS(=O)(=O)c3ccccc3)ccc2O[C@@H](C)CCCCO[C@@H]1CN(C)Cc1ccccc1	none (no result: Arr AP2 block)
O=C1Nc2c(Cl)cc(Cl)cc2C12Nc1ccccc1S2 (centres undefined)	none (no result: Arr AP2 block)
CCCCOCCCNC(=O)C[C@@H]1C(=O)N(CCc2ccc(Cl)cc2)C2=CCCCC[C@]21C(=O)OC	none (no result: Arr AP2 block, GalR3 antag)
COC(=O)C1CN(Cc2ccc(F)cc2)CCS(=O)(=O)N1Cc1ccccc1 (centres undefined)	none (no result: Arr AP2 block, GalR3 antag)
COc1cc2c(cc1OC)-c1cc(NC3CCCCCC3)nc(=O)n1CC2	GalR3 antag 52 | GalR3 conf 58 | CNG parental inactive
Cc1ccccc1NC(=O)CSc1nc(N)c2c3c(sc2n1)CSC(C)(C)C3	GalR3 antag 21 | GalR3 conf 39 | CNG parental inactive
Cc1ccc(-c2nc3ccccn3c2Nc2ccccc2)o1	none
Cc1ccc(S(=O)(=O)N2CCOCC2)cc1C(=O)N1CCN(S(=O)(=O)c2cccs2)CC1	GalR3 antag 13.1 | GalR3 conf inactive | CNG parental inactive
Cc1cccc(N=Nc2ccc(O)c3ncccc23)c1	none
O=C(Nc1ccc(NS(=O)(=O)c2ccccc2)cc1)c1ccc(Cl)cc1	none
CC(=O)c1ccc(S(=O)(=O)NCC2CCN(C(=O)C(=O)c3cc4ccccc4o3)CC2)cc1	none (no result: Arr AP2 block)
COc1ccc(C=O)cc1-c1cc(C(C)=O)c2n(c1=O)CCC2	none (no result: Arr AP2 block, GalR3 antag)
COc1cc(CNCCc2ccccc2)ccc1OCc1ccc(Cl)nc1	none
Cc1ccc(-c2csc(NC(=O)C3CCN(S(=O)(=O)c4cccs4)CC3)n2)cc1	GalR3 antag 100.9 | GalR3 conf 104.4 | CNG parental inactive
Cc1nn(-c2ccccc2)c2sc(C(=O)N3CCN(S(=O)(=O)c4ccc(Br)s4)CC3)cc12	none (no result: Arr AP2 block, GalR3 antag)
Fc1ccc(Cn2ccc3ccc(-c4ccc5ccn(Cc6ccc(F)cc6)c5c4)cc32)cc1	none (no result: Arr AP2 block, GalR3 antag)
Cc1ccc(S(=O)(=O)N2CCOCC2)cc1NC(=O)c1cccc(S(=O)(=O)N2CCCC2)c1	none (no result: GalR3 antag) | GalR3 conf inactive | CNG parental inactive
CCOc1ccc(CO/N=C/c2c(C)[nH]c(=O)[nH]c2=O)cc1	GalR3 antag 22 | GalR3 conf 21 | CNG parental inactive
COc1cc2c(cc1NC(=O)CSc1nnc(-c3cccc(Cl)c3)n1-c1ccccc1)oc1ccccc12	none (no result: Arr AP2 block, GalR3 antag)
COc1ccc(Nc2cc3n(c(=O)n2)CCc2cc(OC)c(OC)cc2-3)c(C)c1	GalR3 antag 40 | GalR3 conf 72 | CNG parental inactive
CC(C)(C)c1ccc(-n2ncc3c2CCCC3NC(=O)C2(C(N)=O)CC2)cc1 (centres undefined)	GalR3 antag 91.8 | GalR3 conf 113.9 | CNG parental inactive
COc1ccc(CCNC(=O)c2ccc(Cl)c(S(=O)(=O)N3CCCCCC3)c2)cc1	GalR3 antag 88 | GalR3 conf 99 | CNG parental inactive
COc1cccc(C(=O)N(CCN2CCOCC2)Cc2ccc(OC)c(OC)c2)c1	none (no result: Arr AP2 block, GalR3 antag)
O=C(Nc1ccccc1)c1ccc(CN2CCc3ccccc3C2)cc1	GalR3 antag 92.0 | GalR3 conf 102.3 | CNG parental inactive
Cc1ccc(NC(=O)CSc2nc(N)c3c4c(sc3n2)CSC(C)(C)C4)cc1	none
Cc1cc(NC(=O)/C=C/c2ccc(F)cc2)n(-c2nc3ccccc3[nH]2)n1	none
COc1cc2c(cc1OC)-c1cc(Nc3ccc(C)cc3)nc(=O)n1CC2	GalR3 antag 45 | GalR3 conf 59 | CNG parental inactive
COCCN(Cc1cccs1)S(=O)(=O)c1ccc(-c2ccc(=O)[nH]n2)s1	GalR3 antag 26.5 | GalR3 conf 27.7 | CNG parental inactive

Screens from PubChem.
